Source: PubChem
PP1 inh = counter-screen for PP5 inhibitors: inhibitors of human PP1-alpha; P62136; purified PP1alpha, OMFP fluorescence; inhibition, % at 6.7 µM; 320,000 compounds, 0.9% hits; AID 2235;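 active means inhibition above the mean inhibition of all tested compounds plus 3 SD, computed separately for each screening campaign, cut at about 15% in these data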
Target sequence (P62136 whole entry, looked up): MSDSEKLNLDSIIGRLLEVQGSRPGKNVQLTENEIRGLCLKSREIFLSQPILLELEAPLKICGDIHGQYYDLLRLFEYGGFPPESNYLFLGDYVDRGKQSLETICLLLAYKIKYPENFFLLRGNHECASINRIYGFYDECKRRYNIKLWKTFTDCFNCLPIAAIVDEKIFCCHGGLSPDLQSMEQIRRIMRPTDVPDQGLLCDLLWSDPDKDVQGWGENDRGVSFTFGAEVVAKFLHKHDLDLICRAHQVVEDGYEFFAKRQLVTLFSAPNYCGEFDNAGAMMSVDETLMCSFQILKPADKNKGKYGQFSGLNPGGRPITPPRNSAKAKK
PREPL inh = inhibitors of human prolyl oligopeptidase-like enzyme PREPL. Q4J6C6. recombinant PREPL, fluorescence polarization activity-based probe. inhibition, % at 5.96 µM. 320,000 compounds, 0.68% hits. AID 2751; in the data active means inhibition above about 43%;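 further: 0% = enzyme with DMSO and 100% = wells lacking enzyme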
Fh CTSL1 inh = cathepsin L1 inhibition, PFM18AAP counter-screen; recombinant F. hepatica cathepsin L1, Z-Leu-Arg-MCA fluorescence; inhibition, % at 5.96 µM; 300,000 compounds, 0.49% hits; AID 1906;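 active means inhibition above the mean of all tested compounds plus 3 SD, set per screening campaign, cut at about 17% in these data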;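 further: 0% = plate median of test compound wells and 100% = 1 µM Z-Phe-Ala-diazomethylketone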
UBC13 polyUb = inhibitors of human UBC13 polyubiquitin chain formation. P61088. AID 485273. 330,000 compounds, 0.47% hits. TR-FRET. inhibition, % at 20 µM; in the data active means inhibition above about 45%, passing the limit was not always enough; inconclusive means no clear call, values can overlap the other calls
PP5 inh = PP5 (human) phosphatase inhibition; P53041; purified PP5c, OMFP substrate fluorescence; inhibition, % at 6.7 µM; 320,000 compounds, 0.18% hits; AID 1987;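 active means inhibition above the campaign's mean inhibition across all tested compounds plus 3 SD, cut at about 9.5% in these data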;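 further: 0% = DMSO only and 100% = 100 µM cantharidin control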
UCH37 DUB inh = human UCH37 deubiquitinating enzyme inhibition; purified proteasome/UCH37, Ub-AMC cleavage fluorescence; inhibition, % (concentration not given with the values); 330,000 compounds, 0.33% hits; AID 588478;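 active means mean inhibition over replicate wells above about 20%, limit read from the data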;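 further: 0% = compound-free wells with enzyme and 100% = wells lacking proteasome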
Target sequence (Q9Y5K5 whole entry, looked up): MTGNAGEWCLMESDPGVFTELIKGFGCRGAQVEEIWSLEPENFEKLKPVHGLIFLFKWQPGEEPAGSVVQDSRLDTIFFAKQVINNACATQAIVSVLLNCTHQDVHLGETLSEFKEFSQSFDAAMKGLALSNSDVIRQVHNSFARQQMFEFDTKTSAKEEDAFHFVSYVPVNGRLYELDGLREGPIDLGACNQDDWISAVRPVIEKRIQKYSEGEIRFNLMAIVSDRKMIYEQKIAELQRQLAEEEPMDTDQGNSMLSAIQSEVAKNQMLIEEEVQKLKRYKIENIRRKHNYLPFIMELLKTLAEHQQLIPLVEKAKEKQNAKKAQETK
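assay system = human UCH37 enzyme supplied as purified proteasome complex | amount = proteasome at 0.15 nM in the dispensed enzyme solution | schedule = 30 min compound-proteasome preincubation then 25 min substrate reaction, room temperature | measured by = fluorescence, ex 355 nm, em 460 nm | benchmarks = no-proteasome wells (full inhibition) and compound-free wells (no inhibition)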
Casp3 UBC13 ctr = counter-screen for UBC13 inhibitors: human caspase-3 inhibition | shares compounds with UBC13 polyUb | Recombinant caspase-3, Caspase-Glo 3/7 luminescence, 60 min | inhibition, % at 20 µM | 1,400 compounds, 4% hits | AID 488856;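 active means mean inhibition across replicates above about 26%, limit read from the data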;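 further: plate controls were DMSO with caspase-3 for no effect and DMSO wells lacking enzyme for full effect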
UBC13 confirm = human UBC13 polyubiquitin inhibition, confirmed | shares compounds with UBC13 polyUb | UBC13 polyubiquitination, TR-FRET, biochemical | inhibition, % at 10 µM | 1,400 compounds, 68% hits; in the data active means inhibition above about 45%; inconclusive means no clear call, values can overlap the other calls
* marks the source's active call; other numbers are inactive results. Shown are actives, neighbours in structure and some others; about 2.3% of the full set was active somewhere.

For CCn1c(=O)cc(C(F)(F)F)[nH]c1=S the results were PP1 inh -0.3, PREPL inh -3.1, Fh CTSL1 inh 2.3, UBC13 polyUb 55.3*, PP5 inh 1.2, UCH37 DUB inh 7.9, Casp3 UBC13 ctr -1.3 and UBC13 confirm inconclusive.
Screening O=[N+]([O-])c1ccc(/C=C/c2ccc3cccc([N+](=O)[O-])c3n2)cc1 returned PP1 inh 7.3, PREPL inh 11.2, Fh CTSL1 inh 7.8, UBC13 polyUb -10.5, PP5 inh -6.6 and UCH37 DUB inh 4.6.
Screening CC[N+]1(C)CCC(=C2c3ccccc3CC(=O)c3sccc32)CC1 (stereo not drawn) returned PP1 inh -1.5, PREPL inh 3.7, Fh CTSL1 inh -0.3, UBC13 polyUb -0.2, PP5 inh 2.0 and UCH37 DUB inh 7.0.
`CCn1c(=O)cc(SCC(=O)NCCCN2CCN(c3ccc(F)cc3)CC2)c2ccccc21` gave PP1 inh 0.5, PREPL inh 11.5, Fh CTSL1 inh -0.9, UBC13 polyUb 91.7*, PP5 inh -1.2, UCH37 DUB inh 3.7, Casp3 UBC13 ctr 0.3 and UBC13 confirm inconclusive.
Screening COc1cccc(/C=C2/Sc3ccc(C(=O)NCCN4CCCCCC4)cc3NC2=O)c1 returned PP1 inh 9.7, PREPL inh -19.0, Fh CTSL1 inh 4.5, UBC13 polyUb 66.2*, PP5 inh 1.8, UCH37 DUB inh 0.5, Casp3 UBC13 ctr 0.7 and UBC13 confirm 92.3*.
For CCCCn1c(=O)[nH]c(=O)c2c1nc(-c1ccc(C#N)cc1)n2C1CCCC1 the results were PP1 inh 10.0, PREPL inh 9.9, Fh CTSL1 inh 3.0, UBC13 polyUb 78.5*, PP5 inh 0.9, UCH37 DUB inh -464.3, Casp3 UBC13 ctr -4.2 and UBC13 confirm 68.0*.
Screening CCSc1ccc2c(c1)N(CCCN1CCN(C)CC1)c1ccccc1S2 returned PP1 inh 8.9, PREPL inh 35.0, Fh CTSL1 inh 0.7, UBC13 polyUb 74.9*, PP5 inh 3.4, UCH37 DUB inh 1.3, Casp3 UBC13 ctr -2.3 and UBC13 confirm 64.4*.
`CCOC(=O)c1cc(-c2ccncc2)nc2c1c(C)nn2C` gave PP1 inh -0.7, PREPL inh 7.0, Fh CTSL1 inh 4.8, UBC13 polyUb 113.2*, PP5 inh 1.1, UCH37 DUB inh -83.2, Casp3 UBC13 ctr -2.0 and UBC13 confirm inconclusive.
C=CCc1c(C)nc(-c2ccccc2)nc1NN=Cc1ccncc1 was read as UCH37 DUB inh 9.9.
Screening CN(C)c1ccc(C=NN2C(=S)SC(C)(C)C2N(O)C(=O)Nc2ccc([N+](=O)[O-])cc2)cc1 (stereo not drawn) returned UCH37 DUB inh 7.9.
Screening CN(CCC#N)C(=O)COC(=O)C1c2ccccc2Oc2ccccc21 returned PP1 inh 0.2, PREPL inh -3.0, Fh CTSL1 inh -3.1, UBC13 polyUb 6.7, PP5 inh 0.7 and UCH37 DUB inh -0.1.
For CC(=NNC(N)=O)c1ccc(-n2ccnc2)cc1 the results were UCH37 DUB inh -0.1.
For Cc1ccc(CN2CCN(Cc3cccn3-c3ccccn3)CC2CCO)cc1 (stereo not drawn) the results were PP1 inh -1.6, PREPL inh 21.1, Fh CTSL1 inh -1.4, UBC13 polyUb 2.8, PP5 inh 2.0 and UCH37 DUB inh 3.1.
For CCCCOc1ccc(S(=O)(=O)N2CCCCC2)cc1 the results were PP1 inh -5.7, PREPL inh -4.0, Fh CTSL1 inh 1.8, UBC13 polyUb 0.4, PP5 inh -4.0 and UCH37 DUB inh -2.0.
CCC(=O)NC(c1cccs1)c1cc(Cl)c2ccccc2c1O (stereo not drawn) was read as PP1 inh 1.1, PREPL inh 7.6, UBC13 polyUb 49.2*, PP5 inh 0.8, UCH37 DUB inh -2.7, Casp3 UBC13 ctr -2.1 and UBC13 confirm 33.7.
For O=C(NCCN1CCOCC1)/C(=C/c1ccccc1)NC(=O)c1ccccc1 the results were PP1 inh -5.8, PREPL inh 17.9, Fh CTSL1 inh -0.3, UBC13 polyUb 2.5, PP5 inh -4.5 and UCH37 DUB inh 1.5.
`CCN(CC)S(=O)(=O)c1ccc(C(=O)NNC(=O)C2CCN(S(=O)(=O)c3ccc(Cl)cc3)CC2)cc1` gave PP1 inh -2.7, PREPL inh -3.4, Fh CTSL1 inh -3.4, UBC13 polyUb 77.7*, PP5 inh 1.7, UCH37 DUB inh 4.6, Casp3 UBC13 ctr 0.3 and UBC13 confirm 77.0*.
`CCN1CCN(C(=O)c2cc(-c3ccco3)nc3ccccc23)CC1` gave PP1 inh -1.6, PREPL inh 16.2, UBC13 polyUb 51.5*, PP5 inh 2.5, UCH37 DUB inh inactive, Casp3 UBC13 ctr 3.6 and UBC13 confirm 31.6.
Screening O=C(Nc1ccc2c(c1)OCCO2)c1ccccc1F returned PP1 inh 0.2, PREPL inh -11.8, Fh CTSL1 inh -1.4, UBC13 polyUb 7.2, PP5 inh -0.6 and UCH37 DUB inh 4.1.
`O=C(Cc1ccccc1)NCC(=O)NN=Cc1cccs1` gave UCH37 DUB inh 2.6.
`OCCN1CCN(CCCN2c3ccccc3Sc3ccc(C(F)(F)F)cc32)CC1` gave PP1 inh 5.0, PREPL inh 21.2, Fh CTSL1 inh -0.1, UBC13 polyUb 86.9*, PP5 inh 4.7, UCH37 DUB inh 1.0, Casp3 UBC13 ctr -1.6 and UBC13 confirm 92.1*.
Cc1cccc(NC(=O)c2cc(-c3ccc(C)s3)nc3ccccc23)n1 was read as PP1 inh 2.4, PREPL inh -2.4, Fh CTSL1 inh 0.9, UBC13 polyUb 47.1*, PP5 inh 0.7, UCH37 DUB inh -87.4, Casp3 UBC13 ctr 2.9 and UBC13 confirm 40.0.
CN(C)CCCN(C(=O)c1ccc(S(=O)(=O)N2CCCCC2)cc1)c1nc2cc3c(cc2s1)OCO3 was read as PP1 inh 2.9, PREPL inh 24.9, Fh CTSL1 inh 4.9, UBC13 polyUb 54.7*, PP5 inh 3.1, UCH37 DUB inh 3.4, Casp3 UBC13 ctr -0.5 and UBC13 confirm 89.6*.
`O=C(COc1ccc(Cl)cc1)OCC(=O)N1CCCc2ccccc21` gave PP1 inh 5.1, PREPL inh -3.4, Fh CTSL1 inh -7.0, UBC13 polyUb 62.8*, PP5 inh 4.5, UCH37 DUB inh 5.7, Casp3 UBC13 ctr -2.6 and UBC13 confirm -2.7.
Cc1cc(=O)[nH]c(NN=Cc2ccc(O)c(O)c2)n1 was read as UCH37 DUB inh 8.4.
For COC(=O)C1SCC2C(=O)N(Cc3ccc(Cl)cc3)CC(=O)N21 (stereo not drawn) the results were PP1 inh 0.5, PREPL inh -11.6, Fh CTSL1 inh -1.0, UBC13 polyUb 0.4, PP5 inh 0.8 and UCH37 DUB inh 16.4.
Screening CCSc1ccccc1C(=O)N1CCN(Cc2ccc3c(c2)OCO3)CC1 returned PP1 inh -3.3, PREPL inh 14.2, Fh CTSL1 inh 5.4, UBC13 polyUb 99.1*, PP5 inh 0.4, UCH37 DUB inh 2.6, Casp3 UBC13 ctr -0.8 and UBC13 confirm 9.1.
`COCc1nnc(NC(=O)c2ccc(S(=O)(=O)N(CC(C)C)CC(C)C)cc2)o1` gave PP1 inh 9.6, PREPL inh -4.1, Fh CTSL1 inh 0.7, UBC13 polyUb -2.4, PP5 inh 1.6 and UCH37 DUB inh 4.3.
